For test [1], the system named is Mus musculus. The test is described as follows: Analgesic activity in Swiss mouse assessed as inhibition of acetic acid-induced abdominal constriction at 100 umol/kg, po administered 1 hr before acetic acid challenge. The format is functional. As to conditions: Abdomen. Summed up:
(§1)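 Swiss mice (18–23 g) received compounds orally as a suspension in 5% arabic gum in saline; controls received an equal volume of vehicle. After 1 h, 0.6% acetic acid (0.1 ml/10 g) was given ip. Constrictions were counted for 20 min, starting 10 min after injection. Results are % inhibition versus vehicle; N = 7–10 per group; mean ± SEM; one-way ANOVA with Dunnett test.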

The test system of test [2] is Rattus norvegicus. The test is described as follows: Antiinflammatory activity in Wistar rat assessed as inhibition of carrageenan-induced paw edema at 100 umol/kg, po measured 3 hrs post carrageenan challenge. The format is functional. A digest of the protocol:
(§2)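 Fasted Wistar rats of both sexes (150–200 g) were dosed orally with a suspension in 5% arabic gum in saline; controls received vehicle. After 1 h, 1% carrageenan (0.1 ml, […]) was injected subplantarly into the right hind paw and sterile saline into the left. Paw volumes were read by glass plethysmometer 3 h later. Edema is the carrageenan-minus-saline paw volume; results are % inhibition versus vehicle.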

Test [3] has as its system Rattus norvegicus. The test is described as follows: Antiinflammatory activity in po dosed Wistar rat assessed as inhibition of carrageenan-induced paw edema measured 3 hrs post carrageenan challenge. The format is functional. A digest of the protocol:
as §2

In test [4] the test system is Rattus norvegicus. The test is described as follows: Antihyperalgesic activity in Wistar rat assessed as inhibition of capsaicin-induced thermal hyperalgesia at 100 umol/kg, po. The format is functional, organism-based. A digest of the protocol:
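Fasted Wistar rats of both sexes (150–200 g) had basal and acclimatization withdrawal latencies recorded on a 52 °C hot plate. Compound was given orally 1 h before an intraplantar injection of 5% capsaicin in DMSO into the right hind paw. Right hind paw withdrawal latency was timed by chronometer at 2, 5, 10, 30 and 60 min post-challenge.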

For test [5], the system named is Mus musculus. The test is described as follows: Analgesic activity in po dosed Swiss mouse assessed as inhibition of acetic acid-induced abdominal constriction administered 1 hr before acetic acid challenge. The format is functional. As to conditions: Abdomen. Summed up: as §1
Test [6] has as its target T1, Prostaglandin G/H synthase 2 (Homo sapiens, UniProt P35354).
T1 sequence (P35354 whole entry): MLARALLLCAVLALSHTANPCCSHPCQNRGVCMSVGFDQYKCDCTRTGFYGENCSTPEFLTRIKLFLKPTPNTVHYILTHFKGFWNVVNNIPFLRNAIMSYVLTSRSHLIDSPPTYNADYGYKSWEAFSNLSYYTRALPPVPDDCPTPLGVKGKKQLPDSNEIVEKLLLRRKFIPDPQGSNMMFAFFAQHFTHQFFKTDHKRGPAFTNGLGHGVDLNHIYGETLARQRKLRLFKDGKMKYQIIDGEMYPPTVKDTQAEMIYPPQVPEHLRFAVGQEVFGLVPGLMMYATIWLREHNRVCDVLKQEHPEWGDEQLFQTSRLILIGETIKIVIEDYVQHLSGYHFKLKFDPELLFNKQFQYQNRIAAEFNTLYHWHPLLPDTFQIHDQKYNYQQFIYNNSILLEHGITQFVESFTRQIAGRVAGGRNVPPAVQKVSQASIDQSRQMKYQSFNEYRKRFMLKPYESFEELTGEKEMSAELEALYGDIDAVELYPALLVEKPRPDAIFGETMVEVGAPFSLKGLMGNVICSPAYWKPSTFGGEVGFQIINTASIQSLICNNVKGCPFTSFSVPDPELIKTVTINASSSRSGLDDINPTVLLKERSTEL
The experiment in a line: Inhibition of PGHS2 in human whole blood assessed as inhibition of TXB2 production by radioimmunoassay. The format is tissue-based.

pIC50: −log10 of the molar value. The source made the active and inactive calls. No cut-off for these calls is given here.

As for `c1ccc(Nc2c(-c3ccccc3)nc3ccccn23)cc1`, the figures for the inhibition in vivo at 100 µmol/kg in the test on Mus musculus [1] and in the test on Rattus norvegicus [2] were 10.8% and 63.9%, respectively. For the same compound, the 50% effective dose (ED50) in the test on Rattus norvegicus [3] was determined as 14.5 µmol/kg. Further, the outcome with Rattus norvegicus [4] was Active.

For `Cc1ccc(-c2cc(C(F)(F)F)nn2-c2ccc(S(N)(=O)=O)cc2)cc1` [CELECOXIB], the inhibition in vivo at 100 µmol/kg in the test on Mus musculus [1] worked out at 46.1%; with Rattus norvegicus [2], 30%. The ED50 in the test on Mus musculus [5] came out at 247 µmol/kg; with Rattus norvegicus [3], 87.7 µmol/kg.

Regarding `c1ccc(Nc2c(-c3ccncc3)nc3ccccn23)cc1`, the inhibition in vivo at 100 µmol/kg in the test with Mus musculus [1] was 13%; in the test on Rattus norvegicus [2], 49.9%. For the same compound, in the test on Rattus norvegicus [3], the ED50 amounted to 11.5 µmol/kg. The result in the test with Rattus norvegicus [4] was Active.

In the case of `c1ccc(Nc2c(-c3ccccn3)nc3ccccn23)cc1`, the inhibition in vivo at 100 µmol/kg with Mus musculus [1] is -3%; in the test with Rattus norvegicus [2] it was 33.4%. Also, in test [6], the negative-log IC50 (pIC50) is 4.73. Moreover, in the test on Rattus norvegicus [4], the result was Active.

`CS(=O)(=O)c1ccc(-c2nc3ccccn3c2Nc2ccccc2)cc1`: the inhibition in vivo at 100 µmol/kg in the test with Mus musculus [1] came to 7.4%; with Rattus norvegicus [2] it was 28.2%. For the same compound, the result with Rattus norvegicus [4] was inactive.

For `CS(=O)(=O)c1ccc(Nc2c(-c3ccccn3)nc3ccccn23)cc1`, the values for the inhibition in vivo at 100 µmol/kg with Mus musculus [1] and in the test on Rattus norvegicus [2] were 33.7% and 18.5%, respectively. For the same compound, in the test with Rattus norvegicus [4], the result was Active.

As to `CS(=O)(=O)c1ccc(Nc2c(-c3ccncc3)nc3ccccn23)cc1`, the inhibition in vivo at 100 µmol/kg in the test on Mus musculus [1] is 33.6%; in the test on Rattus norvegicus [2], 1.8%. In the test with Rattus norvegicus [4], the outcome was Active.

On to `COc1ccc(Nc2c(-c3ccc(S(C)(=O)=O)cc3)nc3ccccn23)cc1`, for which the inhibition in vivo at 100 µmol/kg in the test with Mus musculus [1] was 53%; with Rattus norvegicus [2], 41.7%. Besides, the 50% effective dose (ED50) with Mus musculus [5] is 22.7 µmol/kg; with Rattus norvegicus [3], 8.7 µmol/kg. For the same compound, in test [6], the pIC50 was 5.55. Further, the result in the test on Rattus norvegicus [4] was inactive.

Take `CS(=O)(=O)c1ccc(-c2nc3ccccn3c2Nc2ccccn2)cc1`: the inhibition in vivo at 100 µmol/kg came out at 22.2% in the test on Mus musculus [1] and 17.2% in the test with Rattus norvegicus [2]. In addition, the result in the test on Rattus norvegicus [4] was Active.

The values above are taken from ChEMBL document CHEMBL1139334, “Discovery of novel analgesic and anti-inflammatory 3-arylamine-imidazo[1,2-a]pyridine symbiotic prototypes” (Bioorg Med Chem, 2009).
